Reference: ChEMBL document CHEMBL3588757, “Structure-based design, synthesis and biological testing of piperazine-linked bis-epipodophyllotoxin etoposide analogs” (Bioorg Med Chem, 2015)

Key:
Format in all cases: functional
HCC 2998 = assay: Cytotoxicity against human HCC2998 cells by SRB assay
Method in brief: (§1)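 Measured in the NCI-60 human tumour cell line panel using five-dose testing. Growth was recorded at each dose for each cell line, and a GI50 was derived for each line.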

U-251 = assay: Cytotoxicity against human U251 cells by SRB assay
Method in brief: (§2)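 NCI-60 panel screen; 5-dose testing giving GI50 per cell line, plus a single 10 µM one-dose test. Method details not given beyond the NCI screen.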

MCF7 [1] = assay: Cytotoxicity against human MCF7 cells assessed as cell growth at 0.5 uM by SRB assay; conditions: read-out: Activity
SNB-19 [2] = assay: Cytotoxicity against human SNB19 cells assessed as cell growth at 0.5 uM by SRB assay; conditions: read-out: Activity
OVCAR-4 [3] = assay: Cytotoxicity against human OVCAR4 cells assessed as cell growth at 5 uM by SRB assay; conditions: read-out: Activity
SF-539 = assay: Cytotoxicity against human SF539 cells assessed as cell growth at 0.05 uM by SRB assay; conditions: read-out: Activity
CAKI-1 = assay: Cytotoxicity against human Caki1 cells assessed as cell growth at 0.005 uM by SRB assay; conditions: read-out: Activity
UACC-62 [4] = assay: Cytotoxicity against human UACC62 cells assessed as cell growth at 5 uM by SRB assay; conditions: read-out: Activity
OVCAR-3 = assay: Cytotoxicity against human OVCAR3 cells assessed as cell growth at 0.005 uM by SRB assay; conditions: read-out: Activity
MDA-MB-231 [5] = assay: Cytotoxicity against human MDA-MB-231/ATCC cells assessed as cell growth at 0.05 uM by SRB assay; conditions: read-out: Activity
MCF7 [6] = assay: Cytotoxicity against human MCF7 cells assessed as cell growth at 5 uM by SRB assay; conditions: read-out: Activity
UACC-257 [7] = assay: Cytotoxicity against human UACC257 cells assessed as cell growth at 50 uM by SRB assay; conditions: read-out: Activity
KM12 = assay: Cytotoxicity against human KM12 cells assessed as cell growth at 5 uM by SRB assay; conditions: read-out: Activity
NCI-H23 [8] = assay: Cytotoxicity against human NCI-H23 cells assessed as cell growth at 0.05 uM by SRB assay; conditions: read-out: Activity
COLO 205 = assay: Cytotoxicity against human COLO205 cells by SRB assay
RXF 393 = assay: Cytotoxicity against human RXF393 cells assessed as cell growth at 0.05 uM by SRB assay; conditions: read-out: Activity
MCF7 [9] = assay: Cytotoxicity against human MCF7 cells assessed as cell growth at 0.005 uM by SRB assay; conditions: read-out: Activity
[10] = Cytotoxicity against human NCI-ADR-RES cells assessed as cell growth at 5 uM by SRB assay; conditions: read-out: Activity
HOP-62 = assay: Cytotoxicity against human HOP62 cells assessed as cell growth at 0.05 uM by SRB assay; conditions: read-out: Activity; method in brief: as §1
ACHN [11] = assay: Cytotoxicity against human ACHN cells assessed as cell growth at 50 uM by SRB assay; conditions: read-out: Activity
NCI-H23 [12] = assay: Cytotoxicity against human NCI-H23 cells assessed as cell growth at 5 uM by SRB assay; conditions: read-out: Activity
MCF7 [13] = assay: Cytotoxicity against human MCF7 cells by SRB assay; method in brief: as §2
UACC-257 [14] = assay: Cytotoxicity against human UACC257 cells assessed as cell growth at 0.5 uM by SRB assay; conditions: read-out: Activity
[15] = Cytotoxicity against human NCI-ADR-RES cells assessed as cell growth at 0.05 uM by SRB assay; conditions: read-out: Activity
UO-31 = assay: Cytotoxicity against human UO31 cells assessed as cell growth at 0.5 uM by SRB assay; conditions: read-out: Activity
MDA-MB-468 = assay: Cytotoxicity against human MDA-MB-468 cells assessed as cell growth at 50 uM by SRB assay; conditions: read-out: Activity
NCI-H226 [16] = assay: Cytotoxicity against human NCI-H226 cells assessed as cell growth at 0.5 uM by SRB assay; conditions: read-out: Activity
NCI-H226 [17] = assay: Cytotoxicity against human NCI-H226 cells by SRB assay; method in brief: as §2
SNB-75 = assay: Cytotoxicity against human SNB75 cells assessed as cell growth at 0.05 uM by SRB assay; conditions: read-out: Activity
MDA-MB-231 [18] = assay: Cytotoxicity against human MDA-MB-231/ATCC cells assessed as cell growth at 0.005 uM by SRB assay; conditions: read-out: Activity
TK-10 = assay: Cytotoxicity against human TK10 cells assessed as cell growth at 5 uM by SRB assay; conditions: read-out: Activity
SW-620 = assay: Cytotoxicity against human SW620 cells assessed as cell growth at 0.005 uM by SRB assay; conditions: read-out: Activity
ACHN [19] = assay: Cytotoxicity against human ACHN cells assessed as cell growth at 0.05 uM by SRB assay; conditions: read-out: Activity
SNB-19 [20] = assay: Cytotoxicity against human SNB19 cells by SRB assay; method in brief: as §2
HL-60(TB) = assay: Cytotoxicity against human HL-60(TB) cells assessed as cell growth at 0.05 uM by SRB assay; conditions: read-out: Activity; method in brief: as §1
NCI-H226 [21] = assay: Cytotoxicity against human NCI-H226 cells assessed as cell growth at 5 uM by SRB assay; conditions: read-out: Activity
SF-268 = assay: Cytotoxicity against human SF268 cells by SRB assay; method in brief: as §2
HCT-116 = assay: Cytotoxicity against human HCT116 cells assessed as cell growth at 0.5 uM by SRB assay; conditions: read-out: Activity; method in brief: as §1
SR = assay: Cytotoxicity against human SR cells assessed as cell growth at 0.5 uM by SRB assay; conditions: read-out: Activity
UACC-257 [22] = assay: Cytotoxicity against human UACC257 cells assessed as cell growth at 5 uM by SRB assay; conditions: read-out: Activity
UACC-62 [23] = assay: Cytotoxicity against human UACC62 cells by SRB assay; method in brief: as §2
OVCAR-4 [24] = assay: Cytotoxicity against human OVCAR4 cells assessed as cell growth at 0.05 uM by SRB assay; conditions: read-out: Activity
[25] = read-out: LC50 (the source's name)
[26] = read-out: pLC50 (the source's name) (converted)

COc1cc([C@@H]2c3cc4c(cc3[C@@H](NC(=O)CN3CCN(CCCCCCN5CCN(CC(=O)N[C@@H]6c7cc8c(cc7[C@@H](c7cc(OC)c(O)c(OC)c7)[C@H]7C(=O)OC[C@@H]76)OCO8)CC5)CC3)[C@H]3COC(=O)[C@H]23)OCO4)cc(OC)c1O
GI50 (HCC 2998; read-out: GI50): 9.47 µM
CC50 (HCC 2998; [25]): > 50 µM
TGI (HCC 2998; read-out: TGI): 38.3 µM
GI50 (HCC 2998; read-out: pGI50 (converted)): 9.55 µM
CC50 (HCC 2998; [26]): > 50.1 µM
TGI (HCC 2998; read-out: pTGI (converted)): 38 µM
GI50 (U-251; read-out: GI50): 1.56 µM
CC50 (U-251; [25]): > 50 µM
TGI (U-251; read-out: TGI): 25.1 µM
GI50 (U-251; read-out: pGI50 (converted)): 1.55 µM
CC50 (U-251; [26]): > 50.1 µM
TGI (U-251; read-out: pTGI (converted)): 25.1 µM
growth at 0.5 µM (MCF7 [1]): 31%
growth at 0.5 µM (SNB-19 [2]): 66%
growth at 5 µM (OVCAR-4 [3]): 64%
growth at 0.05 µM (SF-539): 96%
growth at 0.005 µM (CAKI-1): 89%
growth at 5 µM (UACC-62 [4]): 29%
growth at 0.005 µM (OVCAR-3): 110%
growth at 0.05 µM (MDA-MB-231 [5]): 94%
growth at 5 µM (MCF7 [6]): 12%
growth at 50 µM (UACC-257 [7]): 41%
growth at 5 µM (KM12): 46%
growth at 0.05 µM (NCI-H23 [8]): 102%
GI50 (COLO 205; read-out: GI50): 5.79 µM
CC50 (COLO 205; [25]): > 50 µM
TGI (COLO 205; read-out: TGI): 44.7 µM
GI50 (COLO 205; read-out: pGI50 (converted)): 5.75 µM
CC50 (COLO 205; [26]): > 50.1 µM
TGI (COLO 205; read-out: pTGI (converted)): 44.7 µM
growth at 0.05 µM (RXF 393): 92%
growth at 0.005 µM (MCF7 [9]): 80%
growth at 5 µM [10]: 107%
growth at 0.05 µM (HOP-62): 96%
growth at 50 µM (ACHN [11]): 37%
growth at 5 µM (NCI-H23 [12]): 44%
GI50 (MCF7 [13]; read-out: GI50): 0.195 µM
CC50 (MCF7 [13]; [25]): > 50 µM
TGI (MCF7 [13]; read-out: TGI): > 50 µM
GI50 (MCF7 [13]; read-out: pGI50 (converted)): 0.195 µM
CC50 (MCF7 [13]; [26]): > 50.1 µM
TGI (MCF7 [13]; read-out: pTGI (converted)): > 50.1 µM
growth at 0.5 µM (UACC-257 [14]): 108%
growth at 0.05 µM [15]: 103%
growth at 0.5 µM (UO-31): 92%
growth at 50 µM (MDA-MB-468): -33%
growth at 0.5 µM (NCI-H226 [16]): 73%
GI50 (NCI-H226 [17]; read-out: GI50): 5.42 µM
CC50 (NCI-H226 [17]; [25]): > 50 µM
TGI (NCI-H226 [17]; read-out: TGI): 46.8 µM
GI50 (NCI-H226 [17]; read-out: pGI50 (converted)): 5.37 µM
CC50 (NCI-H226 [17]; [26]): > 50.1 µM
TGI (NCI-H226 [17]; read-out: pTGI (converted)): 46.8 µM
growth at 0.05 µM (SNB-75): 77%
growth at 0.005 µM (MDA-MB-231 [18]): 103%
growth at 5 µM (TK-10): 85%
growth at 0.005 µM (SW-620): 97%
growth at 0.05 µM (ACHN [19]): 98%
GI50 (SNB-19 [20]; read-out: GI50): 1.03 µM
CC50 (SNB-19 [20]; [25]): > 50 µM
TGI (SNB-19 [20]; read-out: TGI): > 50 µM
GI50 (SNB-19 [20]; read-out: pGI50 (converted)): 1.02 µM
CC50 (SNB-19 [20]; [26]): > 50.1 µM
TGI (SNB-19 [20]; read-out: pTGI (converted)): > 50.1 µM
growth at 0.05 µM (HL-60(TB)): 114%
growth at 5 µM (NCI-H226 [21]): 52%
GI50 (SF-268; read-out: GI50): 1.38 µM
CC50 (SF-268; [25]): > 50 µM
TGI (SF-268; read-out: TGI): > 50 µM
GI50 (SF-268; read-out: pGI50 (converted)): 1.38 µM
CC50 (SF-268; [26]): > 50.1 µM
TGI (SF-268; read-out: pTGI (converted)): > 50.1 µM
growth at 0.5 µM (HCT-116): 60%
growth at 0.5 µM (SR): 22%
growth at 5 µM (UACC-257 [22]): 62%
GI50 (UACC-62 [23]; read-out: GI50): 1.55 µM
CC50 (UACC-62 [23]; [25]): > 50 µM
TGI (UACC-62 [23]; read-out: TGI): 35.7 µM
GI50 (UACC-62 [23]; read-out: pGI50 (converted)): 1.55 µM
CC50 (UACC-62 [23]; [26]): > 50.1 µM
TGI (UACC-62 [23]; read-out: pTGI (converted)): 35.5 µM
growth at 0.05 µM (OVCAR-4 [24]): 89%
